Measured values: ChEMBL document CHEMBL3627653, “Synthesis and biological evaluation of spiro[cyclopropane-1,3'-indolin]-2'-ones as potential anticancer agents” (Bioorg Med Chem Lett, 2015)
Activity calls are given as the source filed them. No cut-off for these calls is given here.

Assays:
[1] = system: MCF7; assay: Anticancer activity against human MCF7 cells; assay type: functional
Method in brief: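 Human MCF-7 breast cancer cells exposed to compound for 48 h. The IC50 (50% inhibitory concentration) is reported as the average of three individual experiments.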

[2] = system: A549; assay: Anticancer activity against human A549 cells assessed as reduction in cell viability incubated for 48 hrs by MTT assay; assay type: functional, cell-based; conditions: A549, 48 h
[3] = system: DU-145; assay: Anticancer activity against human DU145 cells assessed as reduction in cell viability incubated for 48 hrs by MTT assay; assay type: functional, cell-based; conditions: DU-145, 48 h
[4] = system: MCF7; assay: Anticancer activity against human MCF7 cells assessed as reduction in cell viability incubated for 48 hrs by MTT assay; assay type: functional, cell-based; conditions: MCF7, 48 h
[5] = system: HT-29; assay: Anticancer activity against human HT-29 cells assessed as reduction in cell viability incubated for 48 hrs by MTT assay; assay type: functional, cell-based; conditions: HT-29, 48 h
[6] = system: HeLa; assay: Anticancer activity against human HeLa cells assessed as reduction in cell viability incubated for 48 hrs by MTT assay; assay type: functional, cell-based
[7] = system: DU-145; assay: Reduction in mitochondrial membrane potential in human DU145 cells assessed as cell level at Q1-upper left quadrant at 3 uM incubated for 48 hrs by JC1 dye staining based flow cytometry (reference value: 1.6%); assay type: functional; parameters: scale not given: the % may be the effect or the level left
Method in brief: (§1)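 After 48 h exposure at 1.5 or 3 μM, DU-145 cells were stained with JC-1 to track loss of mitochondrial membrane potential (ΔΨm) and read on a FACScan flow cytometer. Untreated control and nocodazole (1.5 μM) were run alongside.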

[8] = system: DU-145; assay: Reduction in mitochondrial membrane potential in human DU145 cells assessed as cell level at Q1-lower right quadrant at 1.5 uM incubated for 48 hrs by JC1 dye staining based flow cytometry (reference value: 3.1%); assay type: functional; parameters: scale not given: the % may be the effect or the level left; method in brief: as §1
[9] = system: DU-145; assay: Induction of apoptosis in human DU145 cells assessed as necrotic cells level at 1.5 uM incubated for 48 hrs by Annexin V-FITC and propidium iodide staining based flow cytometry (reference value: 3.56%); assay type: functional
[10] = system: DU-145; assay: Induction of cell cycle arrest in human DU145 cells assessed as accumulation at S phase at 3 uM incubated for 48 hrs by propidium iodide staining based flow cytometry (reference value: 1.74%); assay type: functional
[11] = system: DU-145; assay: Induction of apoptosis in human DU145 cells assessed as viable cells level at 3 uM incubated for 48 hrs by Annexin V-FITC and propidium iodide staining based flow cytometry (reference value: 87.88%); assay type: functional
[12] = system: HEK293; assay: Cytotoxic activity against human HEK293 cells assessed as reduction in cell viability incubated for 48 hrs by MTT assay; assay type: cell-based; conditions: HEK293, 48 h
[13] = system: DU-145; assay: Induction of apoptosis in human DU145 cells assessed as increase in caspase-3 levels level at 1.5 and 3 uM incubated for 48 hrs by ELISA method; assay type: functional
Method in brief: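 Caspase-3 levels measured in DU-145 cells after 48 h treatment at 1.5 and 3 μM and expressed relative to untreated control. Data are mean ± SD of two experiments each run in triplicate; significance set at P < 0.005 versus control.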

[14] = system: DU-145; assay: Induction of apoptosis in human DU145 cells assessed as necrotic cells level at 3 uM incubated for 48 hrs by Annexin V-FITC and propidium iodide staining based flow cytometry (reference value: 3.56%); assay type: functional
[15] = system: DU-145; assay: Induction of apoptosis in human DU145 cells assessed as late apoptotic cells level at 3 uM incubated for 48 hrs by Annexin V-FITC and propidium iodide staining based flow cytometry (reference value: 3.83%); assay type: functional
[16] = system: DU-145; assay: Induction of apoptosis in human DU145 cells assessed as viable cells level at 1.5 uM incubated for 48 hrs by Annexin V-FITC and propidium iodide staining based flow cytometry (reference value: 87.88%); assay type: functional
[17] = system: DU-145; assay: Induction of cell cycle arrest in human DU145 cells assessed as accumulation at G2/M phase at 1.5 uM incubated for 48 hrs by propidium iodide staining based flow cytometry (reference value: 6.51%); assay type: functional
[18] = system: DU-145; assay: Induction of apoptosis in human DU145 cells assessed as early apoptotic cells level at 1.5 uM incubated for 48 hrs by Annexin V-FITC and propidium iodide staining based flow cytometry (reference value: 4.73%); assay type: functional
[19] = system: DU-145; assay: Reduction in mitochondrial membrane potential in human DU145 cells assessed as cell level at Q1-upper right quadrant at 1.5 uM incubated for 48 hrs by JC1 dye staining based flow cytometry (reference value: 95.1%); assay type: functional; parameters: scale not given: the % may be the effect or the level left; method in brief: as §1
[20] = system: DU-145; assay: Reduction in mitochondrial membrane potential in human DU145 cells at 3 uM incubated for 48 hrs by JC1 dye staining based flow cytometry; assay type: functional, cell-based; method in brief: as §1
[21] = system: DU-145; assay: Induction of cell cycle arrest in human DU145 cells assessed as accumulation at S phase at 1.5 uM incubated for 48 hrs by propidium iodide staining based flow cytometry (reference value: 1.74%); assay type: functional
[22] = system: DU-145; assay: Reduction in mitochondrial membrane potential in human DU145 cells assessed as cell level at Q1-lower right quadrant at 3 uM incubated for 48 hrs by JC1 dye staining based flow cytometry (reference value: 3.1%); assay type: functional; parameters: scale not given: the % may be the effect or the level left; method in brief: as §1
[23] = system: DU-145; assay: Reduction in mitochondrial membrane potential in human DU145 cells assessed as cell level at Q1-lower left quadrant at 3 uM incubated for 48 hrs by JC1 dye staining based flow cytometry (reference value: 0.1%); assay type: functional; parameters: scale not given: the % may be the effect or the level left; method in brief: as §1
[24] = system: DU-145; assay: Induction of cell cycle arrest in human DU145 cells assessed as accumulation at G0/G1 phase at 3 uM incubated for 48 hrs by propidium iodide staining based flow cytometry (reference value: 79.81%); assay type: functional
[25] = system: DU-145; assay: Induction of cell cycle arrest in human DU145 cells assessed as accumulation at subG1 phase at 3 uM incubated for 48 hrs by propidium iodide staining based flow cytometry (reference value: 9.12%); assay type: functional
[26] = system: DU-145; assay: Reduction in mitochondrial membrane potential in human DU145 cells assessed as cell level at Q1-upper right quadrant at 3 uM incubated for 48 hrs by JC1 dye staining based flow cytometry (reference value: 95.1%); assay type: functional; parameters: scale not given: the % may be the effect or the level left; method in brief: as §1
[27] = system: DU-145; assay: Induction of apoptosis in human DU145 cells assessed as early apoptotic cells level at 3 uM incubated for 48 hrs by Annexin V-FITC and propidium iodide staining based flow cytometry (reference value: 4.73%); assay type: functional
[28] = system: DU-145; assay: Induction of cell cycle arrest in human DU145 cells assessed as accumulation at G2/M phase at 3 uM incubated for 48 hrs by propidium iodide staining based flow cytometry (reference value: 6.51%); assay type: functional
[29] = system: DU-145; assay: Reduction in mitochondrial membrane potential in human DU145 cells assessed as cell level at Q1-upper left quadrant at 1.5 uM incubated for 48 hrs by JC1 dye staining based flow cytometry (reference value: 1.6%); assay type: functional; parameters: scale not given: the % may be the effect or the level left; method in brief: as §1
[30] = system: DU-145; assay: Induction of cell cycle arrest in human DU145 cells assessed as accumulation at subG1 phase at 1.5 uM incubated for 48 hrs by propidium iodide staining based flow cytometry (reference value: 9.12%); assay type: functional
[31] = system: DU-145; assay: Induction of apoptosis in human DU145 cells assessed as late apoptotic cells level at 1.5 uM incubated for 48 hrs by Annexin V-FITC and propidium iodide staining based flow cytometry (reference value: 3.83%); assay type: functional
[32] = system: DU-145; assay: Reduction in mitochondrial membrane potential in human DU145 cells assessed as cell level at Q1-lower left quadrant at 1.5 uM incubated for 48 hrs by JC1 dye staining based flow cytometry (reference value: 0.1%); assay type: functional; parameters: scale not given: the % may be the effect or the level left; method in brief: as §1
[33] = system: DU-145; assay: Reduction in mitochondrial membrane potential in human DU145 cells at 1.5 uM incubated for 48 hrs by JC1 dye staining based flow cytometry; assay type: functional, cell-based; method in brief: as §1
[34] = system: DU-145; assay: Induction of cell cycle arrest in human DU145 cells assessed as accumulation at G0/G1 phase at 1.5 uM incubated for 48 hrs by propidium iodide staining based flow cytometry (reference value: 79.81%); assay type: functional

`CN1O[C@@]2(C[C@@H]1c1ccccc1)C(=O)Nc1ccccc12` was tested. Which GI50 [1] did it give?
Its GI50 is 2.6 µM.

Which IC50 [2] does the source give for `CCOC(=O)[C@H]1[C@H](C(=O)c2ccc(Cl)cc2)C12C(=O)N(C)c1ccccc12` (relative stereo) here?
Its IC50 is 6.56 µM.

And the IC50 [3]?
Its IC50 is 6.3 µM.

And the IC50 [4]?
The IC50 was 12.6 µM.

And the IC50 [5]?
Its IC50 is 8.51 µM.

What about the IC50 [6] of the same compound?
Its IC50 is 12.6 µM.

Which IC50 [2] does the source give for `CCOC(=O)[C@H]1[C@H](C(=O)c2ccc(C)cc2)C12C(=O)N(C)c1ccccc12` (relative stereo) here?
The IC50 was 5.49 µM.

What about the IC50 [3] of the same compound?
Its IC50 is 7.24 µM.

And the IC50 [4]?
Its IC50 is 24.7 µM.

What about the IC50 [5] of the same compound?
Its IC50 is 23.9 µM.

And the IC50 [6]?
The IC50 was 33.5 µM.

How did the IC50 [2] turn out when `CCOC(=O)[C@H]1[C@H](C(=O)c2ccc([N+](=O)[O-])cc2)C12C(=O)Nc1ccccc12` (relative stereo) was run?
The IC50 was 19.1 µM.

What about the IC50 [3] of the same compound?
Its IC50 is 19.8 µM.

What about the IC50 [4] of the same compound?
Its IC50 is 22.1 µM.

And the IC50 [5]?
Its IC50 is 25.1 µM.

What about the IC50 [6] of the same compound?
The IC50 was 41.3 µM.

Which results are given for `CCOC(=O)[C@H]1[C@H](C(=O)c2ccc(C)cc2)C12C(=O)Nc1ccc(Br)cc12` (relative stereo)?
Activity [7]: 2.1%; Activity [8]: 7.5%; Activity [9]: 3.41%; Activity [10]: 64.01%; Activity [11]: 17%; IC50 [2]: 4.56 µM; IC50 [3]: 1.86 µM; IC50 [12]: 79.4 µM; fold change (FC) [13]: 2; Activity [14]: 11.5%; Activity [15]: 18.78%; Activity [16]: 2.74%; Activity [17]: 2.1%; Activity [18]: 57.28%; Activity [19]: 88.1%; IC50 [4]: 3.63 µM; Activity [20]: Active; Activity [21]: 26.17%; Activity [22]: 12%; Activity [23]: 1.8%; Activity [24]: 3.4%; Activity [25]: 85.57%; IC50 [5]: 1.87 µM; Activity [26]: 84.1%; IC50 [6]: 16.1 µM; Activity [27]: 22.98%; Activity [28]: 3.16%; Activity [29]: 3.1%; Activity [30]: 8.8%; Activity [31]: 66.31%; Activity [32]: 1.1%; Activity [33]: Active; Activity [34]: 1.35%

`CCOC(=O)[C@H]1[C@H](C(=O)c2ccc3ccccc3c2)C12C(=O)Nc1ccc(Br)cc12` (relative stereo) was tested. Which IC50 [2] did it give?
The IC50 was 25 µM.

And the IC50 [3]?
The IC50 was 36.9 µM.

And the IC50 [4]?
Its IC50 is 29.3 µM.

What about the IC50 [5] of the same compound?
Its IC50 is 79.4 µM.

What about the IC50 [6] of the same compound?
Its IC50 is greater than 100 µM.

With `CCOC(=O)[C@H]1[C@H](C(O)c2ccc([N+](=O)[O-])cc2)C12C(=O)Nc1ccc(Br)cc12` (some centres not stated) as the compound, how does the IC50 [2] read?
Its IC50 is 21.1 µM.

And the IC50 [3]?
The IC50 was 27.8 µM.

What about the IC50 [4] of the same compound?
Its IC50 is greater than 100 µM.

What about the IC50 [5] of the same compound?
The IC50 was 23.4 µM.

And the IC50 [6]?
The IC50 was 28.8 µM.

Which results are given for `COC(=O)Nc1nc2cc(C(=O)c3cccs3)ccc2[nH]1` [NOCODAZOLE]?
Activity [8]: 8.3%; Activity [9]: 3.92%; Activity [16]: 81.21%; Activity [17]: 26.59%; Activity [18]: 9.52%; Activity [19]: 87.5%; Activity [21]: 5.61%; Activity [29]: 2.8%; Activity [30]: 9.25%; Activity [31]: 5.35%; Activity [32]: 1.4%; Activity [33]: Active; Activity [34]: 57.63%

With `CCOC(=O)[C@H]1[C@H](C(=O)c2ccccc2)C12C(=O)N(C)c1ccccc12` (relative stereo) as the compound, how does the IC50 [2] read?
Its IC50 is 7.24 µM.

What about the IC50 [3] of the same compound?
Its IC50 is 7.94 µM.

And the IC50 [4]?
Its IC50 is 13.2 µM.

And the IC50 [5]?
The IC50 was 16.1 µM.

And the IC50 [6]?
The IC50 was 19.5 µM.

Which results are given for `CCOC(=O)[C@H]1[C@H](C(=O)c2ccc(Cl)cc2)C12C(=O)Nc1ccccc12` (relative stereo)?
IC50 [2]: 12.9 µM; IC50 [3]: 15.8 µM; IC50 [4]: 18.6 µM; IC50 [5]: 23.7 µM; IC50 [6]: 19.9 µM
